The values that follow come from ChEMBL document CHEMBL1124845, “Synthesis and antiviral activity of some 7-[(2-hydroxyethoxy)methyl]pyrazolo[3,4-d]pyrimidine analogues of sangivamycin and toyocamycin” (J Med Chem, 1990).

Broadly, the pIC50 is the IC50 on a negative log10 scale, so that one unit is a factor of ten.

The nature of assay [1]: (§1) Tested for cytotoxic activity against monkey kidney cells(BSC-1) cells. In kind it is functional, cell-based. The settings on record: Cercopithecidae. The essentials: (§2)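 Cytotoxicity was scored visually on uninfected HFF or BSC-1 cells within the plaque-reduction plates. Drug-induced cytopathology was graded 0 to 4+ at 35- and 60-fold magnification on the day of staining for plaque enumeration.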

Assay [2] concerns HFF. The assay is described as follows: Tested for cytotoxic activity against human foreskin fibroblasts (HFF) cells. In kind it is functional, cell-based. The essentials:
as §2

Assay [3] can be described thus: Tested for cytotoxic activity against human neoplastic cell line(KB cells). In kind it is functional, cell-based. The essentials: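 KB cells were grown in MEM with Hank salts and 5% FBS. Inhibition of radioactive precursor incorporation into DNA, RNA and protein was measured. IC50s were obtained by regression of percent inhibition against log concentration, and the three values were averaged.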

Assay [4] deals with BSC-1. The assay is described as §1. In kind it is functional, cell-based, Cercopithecidae. The settings on record: Chlorocebus aethiops. The essentials:
as §2

Assay [5] concerns Human betaherpesvirus 5. Kind of assay: Tested for antiviral activity against human cytomegalovirus (HCMV) by means of plaque reduction assay. In kind it is functional, organism-based. The method, boiled down:
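HFF monolayers (MEM(E), 10% FBS) were inoculated with about 50 PFU of a plaque-purified Towne strain HCMV isolate in 0.2 mL. Test compounds were included in the overlay medium and plaques counted. IC50 came from a linear regression of percent inhibition versus log concentration. Positive controls ran in all assays, with sets rejected if the control deviated >1.5 SD.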
On the technique in general: Plaques are areas of infected cells; plaque reduction assays count them against a control.

Assay [6] concerns Human alphaherpesvirus 1. The assay is described as follows: Tested for antiviral activity against herpes simplex virus-1(HSV-1) by means of plaque reduction assay. In kind it is functional, organism-based. The method, boiled down: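 Monolayer BSC-1 cells (MEM with Earle's salts, 10% FBS) infected with about 100 PFU HSV-1 strain S-148 in 0.2 mL inoculum. Compounds were dissolved in the overlay medium and plaques counted. IC50 was taken from a linear regression of percent inhibition against log concentration. An acyclovir or ganciclovir positive control was run in every assay, and sets deviating >1.5 SD were rejected.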

pIC50: −log10 of the molar value. Bounds are passed on as bounds.

With `Nc1nc2c(ncn2COCCO)c(=O)[nH]1` [ACYCLOVIR], the pIC50 in assay [1], in assay [2] and in assay [3] was below 4.00 each time.
Take `N#Cc1nnc2nc[nH]c(N)c1-2`: the pIC50 is below 4.00 in assay [4], 4.17 in assay [5], below 4.00 in assay [2] and 4.80 in assay [6].
With `Nc1nc2c(ncn2COC(CO)CO)c(=O)[nH]1` [GANCICLOVIR], the negative-log IC50 (pIC50) in assay [1] is below 4.00; in assay [2] it was below 4.00; in assay [3] it was 3.00.
On to `NC(=O)c1nn(COCCO)c2ncnc(N)c12`, for which the pIC50 in assay [1], in assay [5], in assay [2], in assay [6] and in assay [3] was below 4.00 each time.
As for `NC(=S)c1nn(COCCO)c2ncnc(N)c12`, the pIC50 was 4.00 in assay [1]; 5.60 in assay [5]; 4.26 in assay [2]; 5.05 in assay [6]; 4.62 in assay [3].
As to `N#Cc1nn(COCCO)c2ncnc(N)c12`, the pIC50 in assay [1], in assay [5], in assay [2] and in assay [6] was below 4.00 each time.
Regarding `COC(=N)c1nn(COCCO)c2ncnc(N)c12`, the pIC50 in assay [1], in assay [5], in assay [2] and in assay [6] was below 4.00 throughout.
With `CC(=O)OCCOCn1nc(C#N)c2c(N)ncnc21`, the pIC50 in assay [1] is below 4.00; in assay [5] it was below 4.00; in assay [2], below 4.00; in assay [6], below 4.00; in assay [3] it was 4.27.
